Results published in ChEMBL document CHEMBL2311475, “Highly solvatochromic fluorescent naphthalimides: design, synthesis, photophysical properties and fluorescence switch-on sensing of ct-DNA” (Bioorg Med Chem Lett, 2013).
The source made the active and inactive calls. No cut-off for these calls is given here.

Tests used:
Assay type in all cases: nucleic-acid assay
Settings in all cases: Bos taurus
[1] = test system: DNA; assay: Binding affinity to calf thymus DNA at 30 uM by in presence of increasing concentration of DNA by Benesi-Hildebrand plot analysis
[2] = test system: DNA; assay: Binding affinity to calf thymus DNA assessed melting temperature at 2:1 compound:DNA ratio by thermal denaturation assay (reference value: 65.83 degC)
[3] = test system: DNA; assay: Binding affinity to calf thymus DNA assessed melting temperature at 1:0.5 compound:DNA ratio by thermal denaturation assay (reference value: 65.83 degC)
[4] = test system: DNA; assay: Binding affinity to calf thymus DNA at 30 uM by fluorescence titration method
Summary of the method: (§1)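 Fluorescence titration: probe held at 30 μM in aqueous phosphate buffer, pH 7.0, at room temperature, with increasing concentrations of ct-DNA added. Emission spectra were recorded at each step.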

[5] = test system: DNA; assay: Binding affinity to calf thymus DNA assessed melting temperature at 1:1 compound:DNA ratio by thermal denaturation assay (reference value: 65.83 degC)
[6] = test system: DNA; assay: Binding affinity to calf thymus DNA at 1:0.67 to 1:2 DNA:compound ratio by UV-Vis spectrophotometric analysis
Summary of the method: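 Absorption spectra of the probe were recorded in aqueous phosphate buffer, pH 7.0, while ct-DNA was added gradually. Shifts in band position and changes in intensity were followed.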

[7] = test system: DNA; assay: Displacement of ethidium bromide from calf thymus DNA at 3.5 to 75 uM by fluorescence spectrophotometric analysis
[8] = test system: DNA; assay: Binding affinity to calf thymus DNA assessed melting temperature at 1:1.5 compound:DNA ratio by thermal denaturation assay (reference value: 65.83 degC)
[9] = test system: DNA; assay: Binding affinity to calf thymus DNA at 1:1 compound:DNA ratio by fluorescence titration method; summary of the method: as §1

| SMILES | K [1] | Tm [2] | Tm [3] | Activity [4] | Tm [5] | Activity [6] | Activity [7] | Tm [8] | Activity [9] |
| --- | --- | --- | --- | --- | --- | --- | --- | --- | --- |
| C#CCN1C(=O)c2cccc3c(C#Cc4ccc(C#N)cc4)ccc(c23)C1=O | 3.98 ×10⁴ /M | 63.2 °C | 65.6 °C | Active | 64.9 °C | inactive | inactive | 64.3 °C |  |
| C#CCN1C(=O)c2cccc3c(C#Cc4ccc(N(C)C)cc4)ccc(c23)C1=O |  |  |  |  |  | inactive | inactive |  | Active |
